Data reported in ChEMBL document CHEMBL1955756, “Design and synthesis of novel sulfonamide-containing bradykinin hB(2) receptor antagonists. Synthesis and structure-relationships of α,α-tetrahydropyranylglycine” (Bioorg Med Chem, 2012).
Active and inactive are the calls of the source. The rule behind the calls is not given here.

Columns and labels:
B2 bradykinin receptor [1] = molecular target: T1, B2 bradykinin receptor (Homo sapiens, UniProt P30411); test: Displacement of [3H]-Bradykinin from human bradykinin B2 receptor expressed in CHO cells membrane after 60 mins by scintillation counting; format: cell membranes
T1 sequence (P30411 whole entry): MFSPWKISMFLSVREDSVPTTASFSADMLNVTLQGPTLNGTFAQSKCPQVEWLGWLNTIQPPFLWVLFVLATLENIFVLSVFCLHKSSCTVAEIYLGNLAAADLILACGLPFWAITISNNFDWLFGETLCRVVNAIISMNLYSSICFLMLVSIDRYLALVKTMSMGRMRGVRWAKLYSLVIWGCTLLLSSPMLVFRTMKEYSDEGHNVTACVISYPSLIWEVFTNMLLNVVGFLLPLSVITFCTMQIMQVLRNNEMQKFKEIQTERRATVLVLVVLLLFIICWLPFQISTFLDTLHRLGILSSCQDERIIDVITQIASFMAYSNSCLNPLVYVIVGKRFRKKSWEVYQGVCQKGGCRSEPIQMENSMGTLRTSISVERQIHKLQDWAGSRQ

B2 bradykinin receptor [2] = molecular target: T1, B2 bradykinin receptor; test: Antagonist activity at human bradykinin B2 receptor expressed in dhfr-deficient CHO cells assessed as inhibition of bradykinin-induced inositol monophosphate accumulation preincubated for 15 mins prior bradykinin induction measured after 40 mins by liquid scintillation spectrometry; format: functional, cell-based; conditions: read-out: pA2 (converted)
Method in brief: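 CHOdhfr-/hB2R cells (1.8×10^5/well) plated overnight at 37 °C, labelled 24 h with myo-[3H]inositol (1 uCi/well). Antagonist pre-incubation 15 min, then BK 1×10^-11 to 1×10^-5 M for 40 min at 37 °C in Hepes pH 7.4 buffer with 25 mM LiCl. IP1 radioactivity by liquid scintillation. Agonist curves fitted for EC50; pA2 = log(CR−1) − log[antagonist].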

B1 bradykinin receptor = molecular target: T2, B1 bradykinin receptor (Homo sapiens, UniProt P46663); test: Displacement of [3H][desArg9]Lys-Bradykinin from human bradykinin B1 receptor expressed in CHO cells; format: cell-based
T2 sequence (P46663 whole entry): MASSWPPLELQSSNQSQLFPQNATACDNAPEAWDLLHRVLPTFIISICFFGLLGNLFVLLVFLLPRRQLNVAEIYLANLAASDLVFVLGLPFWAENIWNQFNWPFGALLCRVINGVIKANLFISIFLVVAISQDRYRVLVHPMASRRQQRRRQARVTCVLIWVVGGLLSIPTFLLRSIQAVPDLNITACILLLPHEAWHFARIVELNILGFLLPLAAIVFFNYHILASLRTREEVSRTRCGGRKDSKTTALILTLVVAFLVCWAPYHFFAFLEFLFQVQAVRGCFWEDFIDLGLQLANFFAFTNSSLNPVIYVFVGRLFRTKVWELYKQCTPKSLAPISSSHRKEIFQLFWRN

Cavia porcellus = test: Inhibition of bradykinin-induced bronchoconstriction in anesthetized Dunkin-Hartley guinea pig at […], it 5 mins prior bradykinin-induction for every 30 mins up to 210 mins; format: functional, organism-based
Method in brief: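 Anaesthetized male Dunkin Hartley guinea pigs, 350–400 g. Compound given intratracheally, then repeated iv BK challenges (10 nmol/kg) with bronchoconstriction recorded.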

[3] = molecular target: T3, B2 bradykinin receptor (Homo sapiens) (UniProt P30411); test: (§1) Reversible antagonist activity at human bradykinin B2 receptor expressed in dhfr-deficient CHO cells assessed as inhibition of bradykinin-induced inositol monophosphate accumulation at 3 uM preincubated for 15 mins prior bradykinin induction measured after 15 mins washout by liquid scintillation spectrometry; format: functional, cell-based
T3 sequence (whole entry): T1 sequence (P30411 whole entry)
Method in brief: (§2)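 Washout in the IP accumulation assay in CHO/hB2R cells: antagonist (3 µM or 100 nM) pre-incubated 15 min, with medium then fully replaced every 15 min in washed cells. BK (2 nM) added and the reaction stopped after one hour; IP formed quantified. Expressed as % inhibition of time-matched BK responses in vehicle-pre-incubated cells.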

[4] = molecular target: T3, B2 bradykinin receptor (Homo sapiens); test: as §1, with “after 30” for “after 15”; format: functional, cell-based; method in brief: as §2
[5] = molecular target: T3, B2 bradykinin receptor (Homo sapiens); test: as §1, with “after 45” for “after 15”; format: functional, cell-based; method in brief: as §2
[6] = molecular target: T3, B2 bradykinin receptor (Homo sapiens); test: as §1, with “100 nM” for “3 uM”; format: functional, cell-based; method in brief: as §2
[7] = molecular target: T3, B2 bradykinin receptor (Homo sapiens); test: as §1, with “at 100 nM” for “at 3 uM”, “after 30” for “after 15”; format: functional, cell-based; method in brief: as §2
[8] = molecular target: T3, B2 bradykinin receptor (Homo sapiens); test: as §1, with “at 100 nM” for “at 3 uM”, “after 45” for “after 15”; format: functional, cell-based; method in brief: as §2

SMILES | Ki (B2 bradykinin receptor [1]) [nM] | Kb (B2 bradykinin receptor [2]) [nM] | Ki (B1 bradykinin receptor) [nM] | other results
Cc1cc(C)c2cccc(OCc3c(Cl)ccc(S(=O)(=O)NC4(C(=O)N5CCC(C[N+](C)(C)C)CC5)CCOCC4)c3Cl)c2n1 | 0.398 | 5.01 | > 10000 | 
Cc1cc(C)c2cccc(OCc3c(Cl)ccc(S(=O)(=O)NC4(C(=O)N5CCN(C(=O)[C@@H](N)CCC[N+](C)(C)C)CC5)CCOCC4)c3Cl)c2n1 [FASITIBANT] |  |  | > 10000 | inhibition (Cavia porcellus): Active
Cc1cc(C)c2cccc(OCc3c(Cl)ccc(S(=O)(=O)NC4(C(=O)N5CCN(C(=O)C[N+](C)(C)C)CC5)CCOCC4)c3Cl)c2n1 | 0.0794 | 0.794 | > 10000 | 
Cc1cc(C)c2cccc(OCc3c(Cl)ccc(S(=O)(=O)NC4(C(=O)N5CCN(C(=O)[C@@H](N)CCCCN(C)C)CC5)CCOCC4)c3Cl)c2n1 | 0.0631 |  | > 10000 | 
Cc1cc(C)c2cccc(OCc3c(Cl)ccc(S(=O)(=O)NC4(C(=O)N5CCN(C(=O)CCC[N+](C)(C)C)CC5)CCOCC4)c3Cl)c2n1 | 0.126 | 0.794 | > 10000 | 
Cc1cc(C)c2cccc(OCc3c(Cl)ccc(S(=O)(=O)NC4(C(=O)N5CCN(CCC[N+](C)(C)C)CC5)CCOCC4)c3Cl)c2n1 | 0.316 |  | > 10000 | 
Cc1cc(C)c2cccc(OCc3c(Cl)ccc(S(=O)(=O)NC4(C(=O)N5CCN(C(=O)CCCCN(C)C)CC5)CCOCC4)c3Cl)c2n1 | 0.1 | 0.437 | > 10000 | 
Cc1cc(C)c2cccc(OCc3c(Cl)ccc(S(=O)(=O)NC4(C(=O)N5CC[N+]6(CC5)CC[N+](C)(C)CC6)CCOCC4)c3Cl)c2n1 | 0.251 | 5.01 | > 10000 | 
Cc1cc(C)c2cccc(OCc3c(Cl)ccc(S(=O)(=O)NC4(C(=O)N5CCC(CNCCC[N+](C)(C)C)CC5)CCOCC4)c3Cl)c2n1 | 0.158 | 2.51 | > 10000 | 
Cc1cc(C)c2cccc(OCc3c(Cl)ccc(S(=O)(=O)NC4(C(=O)N5CCN(C(=O)[C@@H](N)CCCN(C)C)CC5)CCOCC4)c3Cl)c2n1 | 0.0501 | 0.123 | > 10000 | 
Cc1cc(C)c2cccc(OCc3c(Cl)ccc(S(=O)(=O)NC4(C(=O)N5CCC(CNCCCC[N+](C)(C)C)CC5)CCOCC4)c3Cl)c2n1 | 0.0501 | 2.51 | > 10000 | 
Cc1cc(C)c2cccc(OCc3c(Cl)ccc(S(=O)(=O)NC4(C(=O)N5CCC(CCC[N+](C)(C)C)CC5)CCOCC4)c3Cl)c2n1 | 0.501 | 1.58 | > 10000 | 
Cc1cc(C)c2cccc(OCc3c(Cl)ccc(S(=O)(=O)NC4(C(=O)N5CC[N+]6(CCCC6)CC5)CCOCC4)c3Cl)c2n1 | 0.631 | 3.16 | > 10000 | 
Cc1cc(C)c2cccc(OCc3c(Cl)ccc(S(=O)(=O)NC4(C(=O)N5CCN(C(=O)[C@@H](N)CCCCNC(=N)N)CC5)CCOCC4)c3Cl)c2n1 | 0.0631 |  | > 10000 | 
Cc1cc(C)c2cccc(OCc3c(Cl)ccc(S(=O)(=O)NC4(C(=O)N5CCN(C(=O)CCCCC[N+](C)(C)C)CC5)CCOCC4)c3Cl)c2n1 | 0.126 | 0.794 | > 10000 | 
Cc1cc(C)c2cccc(OCc3c(Cl)ccc(S(=O)(=O)NC4(C(=O)N5CCN(C(=O)CCCCN)CC5)CCOCC4)c3Cl)c2n1 | 0.0794 | 0.479 | > 10000 | 
Cc1cc(C)c2cccc(OCc3c(Cl)ccc(S(=O)(=O)NC4(C(=O)N5CCN(C(=O)[C@@H](N)CCCCN)CC5)CCOCC4)c3Cl)c2n1 | 0.1 | 0.398 | > 10000 | 

SMILES | Ki (B2 bradykinin receptor [1]) [nM] | Kb (B2 bradykinin receptor [2]) [nM] | Ki (B1 bradykinin receptor) [nM] | other results
Cc1cc(C)c2cccc(OCc3c(Cl)ccc(S(=O)(=O)NC4(C(=O)N5CCN(CCCCCC[N+](C)(C)C)CC5)CCOCC4)c3Cl)c2n1 | 0.0631 | 0.794 | > 10000 | 
Cc1cc(C)c2cccc(OCc3c(Cl)ccc(S(=O)(=O)NC4(C(=O)N5CCN(C(=O)CCCCCC[N+](C)(C)C)CC5)CCOCC4)c3Cl)c2n1 | 0.2 | 1.26 | > 10000 | 
Cc1cc(C)c2cccc(OCc3c(Cl)ccc(S(=O)(=O)NC4(C(=O)N5CC[N+](C)(CCCC[N+](C)(C)C)CC5)CCOCC4)c3Cl)c2n1 | 0.0794 | 2 | > 10000 | 
Cc1cc(C)c2cccc(OCc3c(Cl)ccc(S(=O)(=O)NC4(C(=O)N5CCC(CCCC[N+](C)(C)C)CC5)CCOCC4)c3Cl)c2n1 | 0.631 | 3.98 | > 10000 | inhibition [3]: 23%; inhibition [4]: 6%; inhibition [5]: -0%
Cc1cc(C)c2cccc(OCc3c(Cl)ccc(S(=O)(=O)NC4(C(=O)N5CCC(CC[N+](C)(C)C)CC5)CCOCC4)c3Cl)c2n1 | 0.794 | 3.98 | > 10000 | 
Cc1cc(C)c2cccc(OCc3c(Cl)ccc(S(=O)(=O)NC4(C(=O)N5CC[N+](C)(CC[N+](C)(C)C)CC5)CCOCC4)c3Cl)c2n1 | 0.251 | 3.16 | > 10000 | 
Cc1cc(C)c2cccc(OCc3c(Cl)ccc(S(=O)(=O)NC4(C(=O)N5CCN(C(=O)[C@@H](N)CCCC[N+](C)(C)C)CC5)CCOCC4)c3Cl)c2n1 | 0.251 | 0.398 | > 10000 | 
Cc1cc(C)c2cccc(OCc3c(Cl)ccc(S(=O)(=O)NC4(C(=O)N5CC[N+]6(CCN(C)CC6)CC5)CCOCC4)c3Cl)c2n1 | 1 | 1.58 | > 10000 | 
Cc1cc(C)c2cccc(OCc3c(Cl)ccc(S(=O)(=O)NC4(C(=O)N5CCC(CNCC[N+](C)(C)C)CC5)CCOCC4)c3Cl)c2n1 | 0.2 | 2.51 | > 10000 | 
Cc1cc(C)c2cccc(OCc3c(Cl)ccc(S(=O)(=O)NC4(C(=O)N5CCN(C(=O)[C@@H](N)CCCN)CC5)CCOCC4)c3Cl)c2n1 | 0.0501 | 0.724 | > 10000 | 
Cc1cc(C)c2cccc(OCc3c(Cl)ccc(S(=O)(=O)NC4(C(=O)N5CC[N+]6(CCCCC6)CC5)CCOCC4)c3Cl)c2n1 | 0.398 | 2.63 | > 10000 | inhibition [6]: 72%; inhibition [7]: 9%; inhibition [8]: -0%
Cc1cc(C)c2cccc(OCc3c(Cl)ccc(S(=O)(=O)NC4(C(=O)N5CC[N+](C)(CCCCC[N+](C)(C)C)CC5)CCOCC4)c3Cl)c2n1 | 0.0501 | 2.51 | > 10000 | 
Cc1cc(C)c2cccc(OCc3c(Cl)ccc(S(=O)(=O)NC4(C(=O)N5CCN(CC[N+](C)(C)C)CC5)CCOCC4)c3Cl)c2n1 | 0.794 |  | > 10000 | 
Cc1cc(C)c2cccc(OCc3c(Cl)ccc(S(=O)(=O)NC4(C(=O)N5CC[N+](C)(CCCCCC[N+](C)(C)C)CC5)CCOCC4)c3Cl)c2n1 | 0.0398 | 3.16 | > 10000 | 
Cc1cc(C)c2cccc(OCc3c(Cl)ccc(S(=O)(=O)NC4(C(=O)N5CC[N+](C)(CCC[N+](C)(C)C)CC5)CCOCC4)c3Cl)c2n1 | 0.1 | 1 | > 10000 | 
Cc1cc(C)c2cccc(OCc3c(Cl)ccc(S(=O)(=O)NC4(C(=O)N5CCN(C(=O)[C@@H](N)CCCNC(=N)N)CC5)CCOCC4)c3Cl)c2n1 | 0.126 |  | > 10000 | 
